Where a SMILES comes first, the peptide text is derived from it. [ ]: non-standard residue; d: D form. Nva = CCC[C@H](N)C(=O)O
How the values were obtained:
STAM mice = assay: STAM; assay type: in vivo, C57BL/6N mice
Outline: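 Male C57BL/6N mice received 200 μg streptozotocin s.c. at 2 days after birth and were fed HFD (57 kcal% fat) from week 4 to week 9. From week 6 to week 9, mice received saline vehicle or test compound at 0.5 or 5 mg/kg/day, by daily s.c. injection or s.c. osmotic pump (0.25 μL/h); n=6/group. Read-outs were body weight during treatment, and terminal plasma ALT/AST (dry-chemistry analyser) and liver weight. Unpaired two-sided t-test.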

[1] = Pharmacokinetic study after single s.c. injection; assay type: in vivo, Sprague-Dawley rats; conditions: male, Sprague-Dawley, rat, plasma, sc, 10 mg/kg
Outline: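 Male adult Sprague–Dawley rats (two per cage, 22–24°C, 12-h light cycle) received a single s.c. dose of 10 mg/kg. Plasma peptide was measured by LC–MS/MS. PK parameters were computed with values below LLOQ set to zero.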

[2] = cited from earlier work
[3] = system: mice with TAA-induced liver injury / CCl4-induced liver fibrosis; conditions: cited from earlier work
[4] = system: human induced pluripotent stem (iPS) cell-derived hepatocytes; assay: MTT cytotoxicity assay; assay type: cell-based; conditions: ALY688 0.5 to 2000 nM, globular adiponectin 1 μg/mL; 4 and 24 h; Figure S1A
Outline: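 iPS cell-derived human hepatocytes were exposed to test compound at 0.5, 1, 100, 500, 1000, 1500 and 2000 nM, to globular adiponectin 1 μg/mL, or to H₂O₂ 500 μM for 4 and 24 h. Viability was quantified by MTT formazan per manufacturer. Experiments were repeated at least three times; mean ± SEM.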

[5] = system: human induced pluripotent stem (iPS) cell-derived hepatocytes; assay: LDH release cytotoxicity assay; assay type: cell-based; conditions: ALY688 0.5 to 2000 nM, globular adiponectin 1 μg/mL; 4 and 24 h; Figure S1B
Outline: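 iPS cell-derived human hepatocytes were exposed to test compound at 0.5, 1, 100, 500, 1000, 1500 and 2000 nM, to globular adiponectin 1 μg/mL, or to H₂O₂ 500 μM for 4 and 24 h. Cytotoxicity was quantified as LDH release by kit per manufacturer. Experiments were repeated at least three times; mean ± SEM.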

CDAHFD-fed mice [6] = assay: Hepatic fibrosis in CDAHF mouse model; assay type: in vivo, C57BL/6N mice; conditions: 30 mg/kg daily oral; Figure 3a-c
liver of CDAHFD-fed mice = assay: Hepatic gene expression in CDAHF mouse model; assay type: in vivo, C57BL/6N mice; conditions: RT-qPCR, 30 mg/kg oral
CDAHFD-fed mice [7] = assay: CDAHF diet-induced mouse model of MASH; assay type: in vivo, C57BL/6N mice; conditions: 30 mg/kg/day oral dosing; Figure 2c-g
Outline: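 Male C57BL/6N mice, 8 weeks old, fed a choline-deficient, low-methionine high-fat diet (60 kcal% fat) for 12 weeks. From week 3, obeticholic acid 30 mg/kg was given daily by oral gavage in 0.5% CMC/0.01% Tween-80 for 9 weeks. Vehicle-treated chow-fed mice served as negative controls (n=10/group). End-of-treatment read-outs were serum ALT/AST by commercial kits, liver weight, hepatic TG and H&E NAS scoring.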

[8] = continuous infusion, high dose 5 mg/kg/day, vs control mice

SMILES | Body weight during the treatment period (STAM mice; 0.5 or 5 mg/kg/day, daily s.c. or osmotic pump, Figure 1b) | Serum ALT level (STAM mice; [8]) | Serum AST level (STAM mice; [8]) | Serum ALT and AST levels (STAM mice; daily s.c. injection, 0.5 or 5 mg/kg/day, vs vehicle) | half-life [1] [min] | Stability in mouse plasma [2] | Effect against TAA-induced liver injury and CCl4-induced liver fibrosis [3] | Cytotoxicity, MTT assay [4] | Cytotoxicity, LDH release assay [5] | Hepatic fibrosis by histological examination (CDAHFD-fed mice [6]) | Hepatic expression of fatty acid oxidation genes (Acot1, Acox1, Cyp4a12) (liver of CDAHFD-fed mice; Figure 4e) | Hepatic expression of fibrosis-related genes (Tgfβ, Col1a1, Timp1) (liver of CDAHFD-fed mice; Figure 4f) | Expression of MASH-induced inflammatory genes (liver of CDAHFD-fed mice; Figure 4g) | Effect on alleviating MASH (CDAHFD-fed mice [7])
CCC[C@H](NC(=O)[C@@H]1CCCN1C(=O)[C@@H](NC(=O)[C@H](N)CC(N)=O)[C@@H](C)CC)C(=O)N[C@@H](CC(C)C)C(=O)N[C@@H](Cc1ccc(O)cc1)C(=O)N[C@H](CO)C(=O)N[C@@H](Cc1ccccc1)C(=O)N[C@@H](C)C(=O)N[C@H](CO)C(N)=O [ALY688] (H-[dN]IP[Nva]LY[dS]FA[dS]-NH2; N-terminus and C-terminus assumed) | did not induce change in body weight | slightly lower levels of ALT without statistical significance | significantly reduced | did not affect | 27 | good stability | liver protective effects | No toxicity | No toxicity | – | – | – | – | –
CC[C@H]1[C@@H](O)[C@@H]2[C@H](CC[C@]3(C)[C@@H]([C@H](C)CCC(=O)O)CC[C@@H]23)[C@@]2(C)CC[C@@H](O)C[C@@H]12 [OCA, obeticholic acid] | – | – | – | – | – | – | – | – | – | protective effects against hepatic fibrosis | restored | appeared to reduce the expression of most of these fibrotic genes, although without statistical significance | failed to reverse | did not show beneficial effects

From article PMC11157418 (Clinical and Translational Science, 2024)
